Published values pooled from the literature.
Target: Cyclin-dependent kinase 17 (CDK17, Homo sapiens, UniProt Q00537)

SMILES | read-out | technique | tested at | remaining binding [%]
C[C@@]1(Cc2ccc(C#N)cc2)C(=O)N(c2cc(Cl)cc(Cl)c2)c2ncc(C(=O)NC3(c4nc(C5CCC5)no4)CC3)n21 | cell-free assay | competition with immobilised ligand | 1 µM | 100
CCN1CCN(Cc2ccc(C(=O)Nc3ccc(C)c(Oc4ccc5c(c4)CC(=O)N5)c3)cc2C(F)(F)F)CC1 | binding | competition with immobilised ligand | 1 µM | 100
O=c1nc(-c2ccccn2)sc2ccccc12 | binding | competition with immobilised ligand | 1 µM | 100
Cc1cnn2ncc(-c3ccnc(N(C)C)n3)c2c1 | binding | – | 1 µM | 100
Nc1ncc2c(n1)-c1c([nH]c3ccc(C#CC4CC4)cc13)CCCC2 | binding | competition with immobilised ligand | 1 µM | 85
N[C@@H]1CCN(c2nccc(-c3cnn4ncccc34)n2)C1 | binding | – | 1 µM | 100
O=C(Nc1c[nH]nc1C(=O)NC1CCNCC1)c1cc(F)cc(F)c1 | binding | competition with immobilised ligand | 1 µM | 20
CC(=O)N1CCC(c2ccc(C(=O)NC(=N)N)cc2C(F)(F)F)CC1 | cell-free assay | competition with immobilised ligand | 1 µM | 100
C[C@H]1CCN(c2nccc(-c3cnn4ncccc34)n2)C1 | binding | – | 1 µM | 0
CC1=C(C#N)[C@@H](c2ccc3[nH]nc(C)c3c2)C(C#N)=C(c2ccc(Cl)cc2)N1 | cell-free assay | competition with immobilised ligand | 1 µM | 87.2
COc1ccnn2ncc(-c3ccnc(N(C)C)n3)c12 | binding | – | 1 µM | 100
C[C@H](NC(=O)c1cnc2n1[C@](C)(Cc1ccc(C#N)cc1)C(=O)N2c1cc(Cl)c(F)c(Cl)c1)C(=O)NC1(c2ccccn2)CC1 | cell-free assay | competition with immobilised ligand | 1 µM | 100
Cc1cnc(Nc2ccc(C(=O)N3CCC(N4CCCC4)CC3)cc2)nc1-c1cc2ccccc2s1 | binding | competition with immobilised ligand | 1 µM | 9.2
COc1ncc2cc3ccccc3nc2c1C#N | cell-free assay | competition with immobilised ligand | 5 µM | 100
COc1ccc2c(c1)O[C@H](c1ccc(OC)c(OC)c1)C[C@@H]2NC(=O)C1(c2ccc3c(c2)OC(F)(F)O3)CC1 | cell-free assay | competition with immobilised ligand | 1 µM | 100
COc1cnc(Nc2cccc(S(N)(=O)=O)c2)nc1N1CCN(c2ccccc2)C(=O)C1 | binding | competition with immobilised ligand | 1 µM | 100
O=C(NCCCN1CCOCC1)c1ccc(Nc2ncc(Cl)c(-c3ccc(Cl)s3)n2)cc1 | binding | competition with immobilised ligand | 1 µM | 31
CC1CCCN1c1nccc(-c2cnn3ncccc23)n1 (centres unmarked) | binding | – | 1 µM | 100
O=C(c1ccc(Nc2ncc(Cl)c(-c3cc4ccccc4s3)n2)cc1)N1CCC(N2CCCC2)CC1 | binding | competition with immobilised ligand | 1 µM | 0
F[C@@H]1CCN(c2nccc(-c3cnn4ncccc34)n2)C1 | binding | – | 1 µM | 100
